Active and inactive are the calls of the source. The calls are words filed in the database; no cut-off is given here.
What was measured:
[1] = biological target: MDR1 (ABCB1, P-glycoprotein) (Homo sapiens, UniProt P08183); test: Activity at MDR1 in human Caco2 cells assessed as efflux ratio of apparent permeability from basolateral to apical side over apical to basolateral side; type: cell-based; settings: Caco-2
Method in brief: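 Caco-2 cells grown 21 days on filter inserts, then washed with HBSS and equilibrated 30 min at 37 °C. Compound at 100 µM added to the donor side and incubated 120 min at 37 °C. Papp in nm/s calculated as (VA/Area) × ([drug]acceptor/[drug]initial)/time, membrane area 0.11 cm2. BA/AB ratio from two independent experiments.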

[2] = biological target: T1, ATP-dependent translocase ABCB1 (Homo sapiens, UniProt P08183); test: Inhibition of MDR1 (unknown origin) expressed in MDCK cells assessed as increase in calcein-AM accumulation after 30 mins by calcein-AM dye based fluorescence assay; type: cell-based
T1 sequence (P08183 whole entry): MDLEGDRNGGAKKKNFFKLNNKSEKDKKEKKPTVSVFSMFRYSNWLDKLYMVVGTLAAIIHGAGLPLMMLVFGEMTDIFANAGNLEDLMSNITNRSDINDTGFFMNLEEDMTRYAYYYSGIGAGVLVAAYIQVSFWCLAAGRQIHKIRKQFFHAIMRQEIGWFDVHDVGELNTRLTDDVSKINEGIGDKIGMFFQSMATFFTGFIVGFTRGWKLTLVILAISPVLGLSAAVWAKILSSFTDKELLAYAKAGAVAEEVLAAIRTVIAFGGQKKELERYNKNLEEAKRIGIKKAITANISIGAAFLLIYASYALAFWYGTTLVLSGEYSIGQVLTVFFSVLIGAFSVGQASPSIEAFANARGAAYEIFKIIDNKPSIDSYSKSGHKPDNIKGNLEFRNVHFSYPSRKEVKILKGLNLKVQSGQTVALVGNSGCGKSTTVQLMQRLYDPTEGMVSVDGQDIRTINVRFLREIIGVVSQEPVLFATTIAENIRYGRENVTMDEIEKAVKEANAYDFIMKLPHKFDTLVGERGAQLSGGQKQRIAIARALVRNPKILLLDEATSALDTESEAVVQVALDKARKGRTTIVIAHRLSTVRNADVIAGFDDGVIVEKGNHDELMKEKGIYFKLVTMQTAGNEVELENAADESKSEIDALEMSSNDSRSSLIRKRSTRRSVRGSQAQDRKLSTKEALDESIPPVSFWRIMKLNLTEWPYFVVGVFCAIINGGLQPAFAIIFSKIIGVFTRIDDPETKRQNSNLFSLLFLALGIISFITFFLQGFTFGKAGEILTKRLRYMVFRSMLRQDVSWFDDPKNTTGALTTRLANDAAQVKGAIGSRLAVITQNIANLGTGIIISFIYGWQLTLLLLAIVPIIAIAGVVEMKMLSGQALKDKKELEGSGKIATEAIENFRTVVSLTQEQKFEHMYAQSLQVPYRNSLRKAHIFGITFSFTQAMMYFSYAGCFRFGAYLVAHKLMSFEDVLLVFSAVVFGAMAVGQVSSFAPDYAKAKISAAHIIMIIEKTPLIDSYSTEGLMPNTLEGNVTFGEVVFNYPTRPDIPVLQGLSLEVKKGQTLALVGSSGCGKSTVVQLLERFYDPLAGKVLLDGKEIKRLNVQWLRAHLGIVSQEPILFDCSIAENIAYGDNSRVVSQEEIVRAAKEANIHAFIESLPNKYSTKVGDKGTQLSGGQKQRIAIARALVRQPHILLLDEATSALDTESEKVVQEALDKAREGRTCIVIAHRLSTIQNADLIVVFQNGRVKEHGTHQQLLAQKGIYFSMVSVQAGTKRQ
Method in brief: (§1)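 MDCK-MDR1 or MDCK-MRP1 cells seeded at 30,000/well and grown to confluence overnight. Compound (0.1–100 µM final, in medium) incubated 30 min at 37 °C, then calcein-AM added (2.5 µM final) for 30 min. Cells washed with ice-cold PBS and read at ex 485/em 535 nm. EC50 fitted from % fluorescence increase over untreated vs log dose. Mean ± SEM, three experiments in triplicate.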

[3] = biological target: Multidrug resistance-associated protein 1 (Homo sapiens, UniProt P33527); test: Inhibition of MRP1 (unknown origin) expressed in MDCK cells assessed as increase in calcein-AM accumulation incubated for 30 mins by calcein-AM dye based fluorescence assay; type: cell-based; method in brief: as §1
Chain of Multidrug resistance-associated protein 1 (P33527 whole entry): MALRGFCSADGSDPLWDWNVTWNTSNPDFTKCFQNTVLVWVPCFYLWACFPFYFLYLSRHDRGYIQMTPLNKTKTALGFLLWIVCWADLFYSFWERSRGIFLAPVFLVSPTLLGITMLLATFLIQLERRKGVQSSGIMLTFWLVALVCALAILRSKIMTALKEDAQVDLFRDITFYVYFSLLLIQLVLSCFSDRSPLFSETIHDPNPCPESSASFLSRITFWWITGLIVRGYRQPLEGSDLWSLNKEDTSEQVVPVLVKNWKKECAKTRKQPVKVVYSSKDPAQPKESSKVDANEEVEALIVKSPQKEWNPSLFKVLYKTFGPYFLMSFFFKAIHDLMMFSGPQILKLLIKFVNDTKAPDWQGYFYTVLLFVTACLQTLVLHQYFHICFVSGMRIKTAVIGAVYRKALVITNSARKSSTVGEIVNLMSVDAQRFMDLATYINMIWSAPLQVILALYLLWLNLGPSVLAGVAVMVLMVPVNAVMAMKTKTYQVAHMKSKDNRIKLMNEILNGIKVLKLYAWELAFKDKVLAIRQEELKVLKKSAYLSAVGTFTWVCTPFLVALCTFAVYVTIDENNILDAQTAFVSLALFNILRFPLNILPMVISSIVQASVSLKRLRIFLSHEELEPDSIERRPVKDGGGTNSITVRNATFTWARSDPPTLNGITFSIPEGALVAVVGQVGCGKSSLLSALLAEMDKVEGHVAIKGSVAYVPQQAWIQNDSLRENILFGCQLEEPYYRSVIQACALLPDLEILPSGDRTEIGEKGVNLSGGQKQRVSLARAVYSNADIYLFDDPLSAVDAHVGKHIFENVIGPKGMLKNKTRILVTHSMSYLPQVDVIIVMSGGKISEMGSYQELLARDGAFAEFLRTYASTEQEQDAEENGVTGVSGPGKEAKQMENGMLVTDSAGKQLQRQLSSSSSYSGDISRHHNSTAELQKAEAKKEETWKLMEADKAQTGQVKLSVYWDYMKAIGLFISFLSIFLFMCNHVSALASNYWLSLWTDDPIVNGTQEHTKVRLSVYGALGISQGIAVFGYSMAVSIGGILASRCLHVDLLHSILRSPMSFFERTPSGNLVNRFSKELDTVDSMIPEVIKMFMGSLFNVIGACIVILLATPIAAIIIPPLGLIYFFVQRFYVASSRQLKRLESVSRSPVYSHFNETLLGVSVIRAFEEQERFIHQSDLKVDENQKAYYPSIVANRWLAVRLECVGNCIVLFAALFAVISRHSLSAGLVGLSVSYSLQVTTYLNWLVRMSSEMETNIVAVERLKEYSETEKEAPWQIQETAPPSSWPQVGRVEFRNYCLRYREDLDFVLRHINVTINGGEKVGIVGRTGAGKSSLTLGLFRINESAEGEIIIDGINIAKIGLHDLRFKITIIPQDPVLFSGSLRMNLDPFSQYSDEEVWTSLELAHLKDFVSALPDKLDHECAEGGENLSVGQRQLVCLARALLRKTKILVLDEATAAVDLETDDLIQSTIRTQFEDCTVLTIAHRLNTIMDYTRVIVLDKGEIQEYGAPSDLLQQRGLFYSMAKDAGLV

[4] = biological target: T2, Broad substrate specificity ATP-binding cassette transporter ABCG2 (Homo sapiens, UniProt Q9UNQ0); test: Inhibition of BCRP (unknown origin) expressed in MDCK cells assessed as reduction in Hoechst 33342 efflux preincubated for 30 mins followed by Hoechst 3334 addition measured after 30 mins by fluorescence assay; type: cell-based
T2 sequence (Q9UNQ0 whole entry): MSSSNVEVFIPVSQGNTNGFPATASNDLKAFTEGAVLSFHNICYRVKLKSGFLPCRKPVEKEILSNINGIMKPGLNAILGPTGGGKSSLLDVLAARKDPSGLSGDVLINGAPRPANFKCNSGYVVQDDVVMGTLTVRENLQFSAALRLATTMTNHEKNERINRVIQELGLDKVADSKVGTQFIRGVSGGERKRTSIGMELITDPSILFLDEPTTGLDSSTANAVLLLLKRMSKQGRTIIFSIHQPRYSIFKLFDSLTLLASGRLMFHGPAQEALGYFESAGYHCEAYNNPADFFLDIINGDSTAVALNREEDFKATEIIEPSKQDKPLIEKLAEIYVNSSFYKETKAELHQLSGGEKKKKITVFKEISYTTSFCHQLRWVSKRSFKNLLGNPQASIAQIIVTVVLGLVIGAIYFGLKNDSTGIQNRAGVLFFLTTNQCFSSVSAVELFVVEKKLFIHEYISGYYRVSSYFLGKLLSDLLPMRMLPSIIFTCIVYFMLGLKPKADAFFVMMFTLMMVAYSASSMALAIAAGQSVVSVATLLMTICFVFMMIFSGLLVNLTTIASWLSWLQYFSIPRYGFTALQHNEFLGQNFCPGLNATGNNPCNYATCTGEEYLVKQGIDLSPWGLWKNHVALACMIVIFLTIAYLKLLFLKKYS
Method in brief: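 MDCK-BCRP monolayers (30,000 cells/well, confluent overnight) preincubated 30 min at 37 °C with compound (0.1–100 µM final). Hoechst 33342 then added (8 µM final) for 30 min. Cells fixed 20 min in 4% PFA, washed with ice-cold PBS and read at ex 340/em 485 nm. EC50 fitted from % fluorescence increase over basal vs log dose. Mean ± SEM, three experiments in triplicate.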

[5] = biological target: T1, ATP-dependent translocase ABCB1; test: Inhibition of MDR1 in human primary mesothelioma stem cells assessed as increase in intracellular doxorubicin accumulation at 10 to 10000 nM after 3 hrs by spectrofluorimetric analysis; type: cell-based
Method in brief: (§2)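 Differentiated or stem cells from primary glioblastoma or mesothelioma of 3 patients (stem cells used within passage 6). Incubated 3 h with 5 µM doxorubicin, alone or with compound (DMSO 1% v/v). Washed, lysed in ethanol/0.3 N HCl, doxorubicin fluorescence read at ex 475/em 553 nm and expressed as nmol/mg cell protein via calibration curve. Duplicates, n=3, mean ± SEM.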

[6] = Cytotoxicity against human GSC at 10 nM after 24 hrs by LDH release assay; settings: 0.01 µM
[7] = species: Homo sapiens; test: Potentiation of doxorubicin-induced cytotoxicity in human differentiated primary glioblastoma cells assessed as increase in doxorubicin-induced reduction in cell viability at 10 nM after 24 hrs by LDH release assay; type: functional, cell-based
[8] = species: Homo sapiens; test: Induction of intracellular doxorubicin accumulation in human differentiated primary mesothelioma stem cells at 10 to 10000 nM after 3 hrs by spectrofluorimetric analysis; type: functional, cell-based; method in brief: as §2
[9] = species: Homo sapiens; test: Induction of intracellular doxorubicin accumulation in human differentiated primary glioblastoma cells at 10 to 10000 nM after 3 hrs by spectrofluorimetric analysis; type: functional, cell-based; method in brief: as §2
[10] = biological target: T1, ATP-dependent translocase ABCB1; test: Inhibition of MDR1 in human primary mesothelioma stem cells assessed as increase in doxorubicin-induced reduction in cell viability at 10 nM after 72 hrs by ATPlite luminescence assay; settings: 0.01 µM
Method in brief: (§3)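 Primary glioblastoma or mesothelioma differentiated and stem cells incubated 72 h with medium, 5 µM doxorubicin, 10 nM compound or 1 µM elacridar, alone or combined (DMSO 1% v/v). Viability by ATPlite luminescence as % of untreated RLU. Quadruplicates, n=3, mean ± SEM, one-way ANOVA.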

[11] = species: Homo sapiens; test: Potentiation of doxorubicin-induced cytotoxicity in human differentiated primary glioblastoma cells assessed as increase in doxorubicin-induced reduction in cell viability at 10 nM after 72 hrs by ATPlite luminescence assay; type: functional, cell-based; method in brief: as §3
[12] = species: Homo sapiens; test: Induction of doxorubicin accumulation in P-gp knocked out human primary glioblastoma stem cells co-expressing CRISPR-Cas at 10 nM after 3 hrs by spectrofluorimetric analysis; type: functional
Method in brief: (§4)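 Patient-derived glioblastoma (line 4, patient #2) or mesothelioma (line 5, patient #1) stem cells, untreated, scrambled CRISPR-Cas or P-gp CRISPR-Cas knockout. Incubated 3 h with 5 µM doxorubicin. Cells lysed in ethanol/0.3 N HCl and doxorubicin read fluorimetrically at ex 475/em 553 nm, converted to nmol/mg protein by calibration. Duplicates, n=3, mean ± SEM, one-way ANOVA.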

[13] = species: Homo sapiens; test: Induction of doxorubicin accumulation in P-gp knocked out human primary mesothelioma stem cells co-expressing CRISPR-Cas at 10 nM after 3 hrs by spectrofluorimetric analysis; type: functional; method in brief: as §4
[14] = species: Homo sapiens; test: Potentiation of doxorubicin-induced cytotoxicity in human differentiated primary mesothelioma cells assessed as increase in doxorubicin-induced reduction in cell viability at 10 nM after 24 hrs by LDH release assay; type: functional, cell-based
[15] = biological target: T1, ATP-dependent translocase ABCB1; test: Inhibition of MDR1 in human GSC assessed as increase in doxorubicin-induced cell toxicity at 10 nM after 24 hrs by LDH release assay; settings: 0.01 µM
[16] = biological target: T1, ATP-dependent translocase ABCB1; test: Inhibition of MDR1 in human MSC assessed as increase in doxorubicin-induced cell toxicity at 10 nM after 24 hrs by LDH release assay; settings: 0.01 µM
[17] = biological target: T1, ATP-dependent translocase ABCB1; test: Inhibition of MDR1 in human primary glioblastoma stem cells assessed as increase in intracellular doxorubicin accumulation at 10 to 10000 nM after 3 hrs by spectrofluorimetric analysis; type: cell-based; method in brief: as §2
[18] = biological target: T1, ATP-dependent translocase ABCB1; test: Inhibition of MDR1 in human primary glioblastoma stem cells assessed as increase in doxorubicin-induced reduction in cell viability at 10 nM after 72 hrs by ATPlite luminescence assay; settings: 0.01 µM; method in brief: as §3
[19] = Cytotoxicity against human MSC at 10 nM after 24 hrs by LDH release assay; settings: 0.01 µM
[20] = biological target: T1, ATP-dependent translocase ABCB1; test: Inhibition of MDR1 (unknown origin) expressed in MDCK1 cells assessed as potentiation of doxorubicin-induced decrease in cell proliferation at 1 uM administered alone on day 2 followed by drug addition day 3 along with doxorubicin addition by MTT assay; type: cell-based
Method in brief: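 MDCK-MDR1 cells, 10000/well. On day 2, compound alone at 10 nM, 100 nM or 1 µM. On day 3, medium replaced with compound alone or with 10 µM doxorubicin; 48 h assay. MTT 0.5 mg/mL for 3–4 h at 37 °C, formazan dissolved in DMSO/EtOH 1:1, absorbance read at 570/630 nm. Solvent 1% v/v DMSO. Mean ± SEM, two experiments in triplicate; one-way ANOVA.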

[21] = biological target: T1, ATP-dependent translocase ABCB1; test: Inhibition of MDR1 in human primary glioblastoma stem cells assessed as increase in doxorubicin-induced reduction in cell viability at 10 nM after 24 hrs by LDH release assay; settings: 0.01 µM
[22] = species: Homo sapiens; test: Potentiation of doxorubicin-induced cytotoxicity in human differentiated primary mesothelioma cells assessed as increase in doxorubicin-induced reduction in cell viability at 10 nM after 72 hrs by ATPlite luminescence assay; type: functional, cell-based; method in brief: as §3
[23] = biological target: T1, ATP-dependent translocase ABCB1; test: Inhibition of MDR1 in human primary mesothelioma stem cells assessed as increase in doxorubicin-induced reduction in cell viability at 10 nM after 24 hrs by LDH release assay; settings: 0.01 µM

Chain of MDR1 (ABCB1, P-glycoprotein) (P08183 whole entry): as the sequence (P08183 whole entry) above

Row | efflux ratio [1] | EC50 ([2]; read-out: EC50) | EC50 [3] | EC50 ([4]; mdck) | SMILES | further results
1 | 12 | 900 nM | Not Active | Not Active | COc1cc2c(cc1OC)CN(Cc1ccc(-c3ccc4[nH]ncc4c3)cc1)CC2 | –
2 | 5 | 5200 nM | Not Active | Not Active | COc1cc2c(cc1OC)CN(Cc1ccc(-c3ccc(NS(C)(=O)=O)cc3)cc1)CC2 | –
3 | 12.8 | 320 nM | Not Active | – | CCCCNC(=O)Nc1ccc(-c2ccc(CN3CCc4cc(OC)c(OC)cc4C3)cc2)cc1 | EC50 ([4]; read-out: EC50): 46000 nM
4 | 1.9 | 21200 nM | Not Active | Not Active | COc1cc2c(cc1OC)CN(Cc1ccc(-c3ccc4[nH]ccc4c3)cc1)CC2 | –
5 | 15 | 29500 nM | Not Active | Not Active | COc1cc2c(cc1OC)CN(Cc1ccc(-c3ccc4[nH]c(=O)[nH]c4c3)cc1)CC2 | –
6 | 4.2 | 19200 nM | Not Active | Not Active | COc1cc2c(cc1OC)CN(Cc1ccc(-c3ccc4c(ccn4S(=O)(=O)c4ccccc4)c3)cc1)CC2 | –
7 | 17.6 | 1100 nM | Not Active | Not Active | CCCNC(=O)Nc1ccc(-c2ccc(CN3CCc4cc(OC)c(OC)cc4C3)cc2)cc1 | –
8 | 3.6 | 1470 nM | Not Active | Not Active | COc1cc2c(cc1OC)CN(Cc1ccc(-c3ccc4c(c3)CC(=O)N4)cc1)CC2 | –
9 | 15 | 870 nM | Not Active | Not Active | COc1cc2c(cc1OC)CN(Cc1ccc(-c3ccc(NS(=O)(=O)c4ccccc4)cc3)cc1)CC2 | –
10 | 8.1 | 21400 nM | Not Active | Not Active | COc1cc2c(cc1OC)CN(Cc1ccc(-c3ccc4c(c3)C(=O)C(=O)N4)cc1)CC2 | –
11 | > 20 | 15.3 nM | Not Active | Not Active | COc1cc2c(cc1OC)CN(Cc1ccc(-c3ccc(N(S(=O)(=O)c4ccccc4)S(=O)(=O)c4ccccc4)cc3)cc1)CC2 | inhibition (INH) [5]: Active; Activity [6]: Non-Toxic; Activity [7]: inactive; Activity [8]: inactive; Activity [9]: inactive; inhibition (INH) [10]: Active; Activity [11]: inactive; Activity [12]: inactive; Activity [13]: inactive; Activity [14]: inactive; inhibition (INH) [15]: Active; inhibition (INH) [16]: Active; inhibition (INH) [17]: Active; inhibition (INH) [18]: Active; Activity [19]: Non-Toxic; inhibition (INH) [20]: Active; inhibition (INH) [21]: Active; Activity [22]: inactive; inhibition (INH) [23]: Active
12 | 8.5 | 1200 nM | Not Active | – | COc1cc2c(cc1OC)CN(Cc1ccc(-c3ccc4c(c3)C(N3CCc5cc(OC)c(OC)cc5C3)C(=O)N4)cc1)CC2 (configuration not stated) | EC50 ([4]; read-out: EC50): 1800 nM
13 | > 20 | 980 nM | Not Active | Not Active | COc1cc2c(cc1OC)CN(Cc1ccc(-c3ccc(NC(=O)Nc4ccccc4)cc3)cc1)CC2 | –
14 | 9.3 | 1700 nM | Not Active | Not Active | CCNC(=O)Nc1ccc(-c2ccc(CN3CCc4cc(OC)c(OC)cc4C3)cc2)cc1 | –
15 | 13.6 | 1520 nM | Not Active | Not Active | COc1cc2c(cc1OC)CN(Cc1ccc(-c3ccc(NC(C)=O)cc3)cc1)CC2 | –
16 | 19.9 | – | Not Active | Not Active | COc1cc2c(cc1OC)CN(Cc1ccc(-c3ccc(NC(=O)c4ccccc4)cc3)cc1)CC2 | EC50 ([2]; mdck): Not Active
17 | 1.3 | – | – | – | COc1cc2c(cc1OC)CN(Cc1ccc(-c3ccc(O)cc3)cc1)CC2 | –
18 | 9.2 | 6930 nM | Not Active | Not Active | COc1cc2c(cc1OC)CN(Cc1ccc(-c3ccc4[nH]cnc4c3)cc1)CC2 | –
19 | 12.8 | 3100 nM | Not Active | Not Active | CNC(=O)Nc1ccc(-c2ccc(CN3CCc4cc(OC)c(OC)cc4C3)cc2)cc1 | –
